Laboratory results reported in ChEMBL document CHEMBL4007432, “Discovery and characterization of novel CYP1B1 inhibitors based on heterocyclic chalcones: Overcoming cisplatin resistance in CYP1B1-overexpressing lines” (Eur J Med Chem, 2017).

How the values were obtained:
Cytochrome P450 1B1 [1] = molecular target: T1, Cytochrome P450 1B1 (Homo sapiens, UniProt Q16678); assay: Inhibition of human liver CYP1B1 expressed in Saccharomyces cerevisiae YY7 microsomal membranes using 7-ethoxyresorufin as substrate after 10 mins by fluorescence assay
T1 sequence (Q16678 whole entry): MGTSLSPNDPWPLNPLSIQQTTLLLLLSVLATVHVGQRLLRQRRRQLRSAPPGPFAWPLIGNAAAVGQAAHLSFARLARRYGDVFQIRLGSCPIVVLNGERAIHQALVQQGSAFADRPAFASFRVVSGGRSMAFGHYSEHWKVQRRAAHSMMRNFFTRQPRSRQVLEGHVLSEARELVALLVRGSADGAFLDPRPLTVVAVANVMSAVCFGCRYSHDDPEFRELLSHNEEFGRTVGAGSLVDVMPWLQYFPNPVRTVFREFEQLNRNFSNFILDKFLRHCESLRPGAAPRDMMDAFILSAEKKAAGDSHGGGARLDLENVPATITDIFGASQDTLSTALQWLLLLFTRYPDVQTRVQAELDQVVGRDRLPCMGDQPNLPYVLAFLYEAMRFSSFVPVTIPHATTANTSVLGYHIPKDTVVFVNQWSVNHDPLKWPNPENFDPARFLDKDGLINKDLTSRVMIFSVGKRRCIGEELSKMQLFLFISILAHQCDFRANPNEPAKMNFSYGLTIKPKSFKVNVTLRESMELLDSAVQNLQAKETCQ
Summary of the method: (§1)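 Yeast microsomes (YY7 strain carrying human reductase) held 0.5 pmol CYP with an NADP+/glucose-6-phosphate/G6PDH regenerating system in KPi. Fluorogenic substrate per isoform: 7-ER, CEC, EOMCC or DBF. Six serial 1:20 dilutions were tested, DMSO ≤0.5%. Reactions ran 10 min at 37 °C and were stopped with Tris-acetonitrile. Endpoint fluorescence (530/590 nm for resorufin) was fitted by 4-parameter sigmoid. Triplicate, ≥3 experiments.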

Cytochrome P450 1A1 = molecular target: T2, Cytochrome P450 1A1 (Homo sapiens, UniProt P04798); assay: Inhibition of human liver CYP1A1 expressed in Saccharomyces cerevisiae YY7 microsomal membranes using 7-ethoxyresorufin as substrate after 10 mins by fluorescence assay; type: ADME, Microsomal Membrane; summary of the method: as §1
T2 sequence (P04798 whole entry): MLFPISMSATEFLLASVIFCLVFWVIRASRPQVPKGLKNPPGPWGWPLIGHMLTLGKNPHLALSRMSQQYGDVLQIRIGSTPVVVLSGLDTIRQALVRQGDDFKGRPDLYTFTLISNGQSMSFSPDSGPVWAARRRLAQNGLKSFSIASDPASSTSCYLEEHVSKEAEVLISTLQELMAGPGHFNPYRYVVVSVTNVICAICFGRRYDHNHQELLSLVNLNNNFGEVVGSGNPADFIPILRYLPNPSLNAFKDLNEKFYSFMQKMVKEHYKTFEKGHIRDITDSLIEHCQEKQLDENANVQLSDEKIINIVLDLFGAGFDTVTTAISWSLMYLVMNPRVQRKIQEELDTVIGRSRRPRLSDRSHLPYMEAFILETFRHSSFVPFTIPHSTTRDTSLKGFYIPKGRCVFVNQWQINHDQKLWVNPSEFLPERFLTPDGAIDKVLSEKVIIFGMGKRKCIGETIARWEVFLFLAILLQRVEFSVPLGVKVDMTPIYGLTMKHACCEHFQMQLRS

Cytochrome P450 1A2 = molecular target: T3, Cytochrome P450 1A2 (Homo sapiens, UniProt P05177); assay: Inhibition of human liver CYP1A2 expressed in Saccharomyces cerevisiae YY7 microsomal membranes using CEC as substrate after 10 mins by fluorescence assay; type: ADME, Microsomal Membrane; summary of the method: as §1
T3 sequence (P05177 whole entry): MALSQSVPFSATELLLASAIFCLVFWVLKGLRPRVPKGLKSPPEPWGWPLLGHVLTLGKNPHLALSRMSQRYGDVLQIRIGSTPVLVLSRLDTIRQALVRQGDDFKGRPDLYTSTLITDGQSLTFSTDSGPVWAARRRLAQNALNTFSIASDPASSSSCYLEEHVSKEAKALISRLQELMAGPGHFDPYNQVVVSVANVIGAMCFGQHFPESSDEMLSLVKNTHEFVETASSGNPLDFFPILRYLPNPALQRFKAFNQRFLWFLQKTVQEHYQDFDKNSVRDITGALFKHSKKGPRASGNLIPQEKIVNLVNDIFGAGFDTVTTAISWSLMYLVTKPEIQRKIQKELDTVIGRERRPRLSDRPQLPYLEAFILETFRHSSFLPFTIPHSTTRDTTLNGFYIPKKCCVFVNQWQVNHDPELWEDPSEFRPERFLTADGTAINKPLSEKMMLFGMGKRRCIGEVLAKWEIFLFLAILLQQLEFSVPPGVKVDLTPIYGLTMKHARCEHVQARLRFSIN

Cytochrome P450 3A4 = Cytochrome P450 3A4 (Homo sapiens, UniProt P08684); assay: Inhibition of human liver CYP3A4 expressed in Saccharomyces cerevisiae YY7 microsomal membranes using DBF as substrate after 10 mins by fluorescence assay; type: ADME, Microsomal Membrane
Sequence of Cytochrome P450 3A4 (P08684 whole entry): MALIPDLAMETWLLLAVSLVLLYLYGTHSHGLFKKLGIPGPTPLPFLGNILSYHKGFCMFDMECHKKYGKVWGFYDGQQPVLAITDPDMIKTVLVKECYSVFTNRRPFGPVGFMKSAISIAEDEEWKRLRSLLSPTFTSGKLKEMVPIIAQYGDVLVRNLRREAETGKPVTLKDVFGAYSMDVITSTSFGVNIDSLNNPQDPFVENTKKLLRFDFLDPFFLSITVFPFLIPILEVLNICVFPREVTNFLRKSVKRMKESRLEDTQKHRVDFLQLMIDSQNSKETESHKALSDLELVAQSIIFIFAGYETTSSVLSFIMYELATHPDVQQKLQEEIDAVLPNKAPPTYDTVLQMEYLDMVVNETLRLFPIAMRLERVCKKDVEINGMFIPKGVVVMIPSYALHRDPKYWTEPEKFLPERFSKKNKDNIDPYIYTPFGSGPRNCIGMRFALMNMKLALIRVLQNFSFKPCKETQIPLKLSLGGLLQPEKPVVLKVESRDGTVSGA

Cytochrome P450 2D6 = Cytochrome P450 2D6 (Homo sapiens, UniProt P10635); assay: Inhibition of human liver CYP2D6 expressed in Saccharomyces cerevisiae YY7 microsomal membranes using EOMCC as substrate after 10 mins by fluorescence assay; type: ADME, Microsomal Membrane; summary of the method: as §1
Sequence of Cytochrome P450 2D6 (P10635 whole entry): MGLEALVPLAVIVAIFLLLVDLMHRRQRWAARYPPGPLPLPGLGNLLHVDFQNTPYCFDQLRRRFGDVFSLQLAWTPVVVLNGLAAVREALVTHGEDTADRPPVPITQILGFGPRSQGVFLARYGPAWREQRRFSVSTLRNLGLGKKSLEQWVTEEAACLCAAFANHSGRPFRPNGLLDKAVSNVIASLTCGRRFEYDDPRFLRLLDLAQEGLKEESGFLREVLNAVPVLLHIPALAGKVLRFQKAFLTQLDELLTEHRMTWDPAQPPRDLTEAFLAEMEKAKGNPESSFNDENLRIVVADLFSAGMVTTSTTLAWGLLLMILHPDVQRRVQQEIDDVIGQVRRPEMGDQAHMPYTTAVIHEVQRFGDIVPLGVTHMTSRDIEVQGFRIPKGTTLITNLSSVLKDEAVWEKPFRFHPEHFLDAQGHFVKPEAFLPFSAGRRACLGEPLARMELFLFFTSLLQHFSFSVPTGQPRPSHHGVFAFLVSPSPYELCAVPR

Cytochrome P450 2C9 = Cytochrome P450 2C9 (Homo sapiens, UniProt P11712); assay: Inhibition of human liver CYP2C9 expressed in Saccharomyces cerevisiae YY7 microsomal membranes using DBF as substrate after 10 mins by fluorescence assay; type: ADME, Microsomal Membrane
Sequence of Cytochrome P450 2C9 (P11712 whole entry): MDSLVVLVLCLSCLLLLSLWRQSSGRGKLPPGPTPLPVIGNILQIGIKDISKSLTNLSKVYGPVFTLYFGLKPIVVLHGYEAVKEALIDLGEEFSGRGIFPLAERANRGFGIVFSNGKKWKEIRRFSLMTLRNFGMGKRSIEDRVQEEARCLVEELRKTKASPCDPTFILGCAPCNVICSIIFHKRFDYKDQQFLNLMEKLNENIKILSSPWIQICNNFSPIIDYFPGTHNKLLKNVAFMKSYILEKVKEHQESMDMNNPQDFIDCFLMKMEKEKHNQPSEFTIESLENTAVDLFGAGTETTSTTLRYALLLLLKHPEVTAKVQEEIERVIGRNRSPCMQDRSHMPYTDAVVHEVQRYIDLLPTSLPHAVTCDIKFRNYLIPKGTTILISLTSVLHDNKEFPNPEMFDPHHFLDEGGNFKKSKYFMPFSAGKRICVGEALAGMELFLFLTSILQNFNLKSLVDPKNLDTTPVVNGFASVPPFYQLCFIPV

Cytochrome P450 2C19 = Cytochrome P450 2C19 (Homo sapiens, UniProt P33261); assay: Inhibition of human liver CYP2C19 expressed in Saccharomyces cerevisiae YY7 microsomal membranes using DBF as substrate after 10 mins by fluorescence assay; type: ADME, Microsomal Membrane
Sequence of Cytochrome P450 2C19 (P33261 whole entry): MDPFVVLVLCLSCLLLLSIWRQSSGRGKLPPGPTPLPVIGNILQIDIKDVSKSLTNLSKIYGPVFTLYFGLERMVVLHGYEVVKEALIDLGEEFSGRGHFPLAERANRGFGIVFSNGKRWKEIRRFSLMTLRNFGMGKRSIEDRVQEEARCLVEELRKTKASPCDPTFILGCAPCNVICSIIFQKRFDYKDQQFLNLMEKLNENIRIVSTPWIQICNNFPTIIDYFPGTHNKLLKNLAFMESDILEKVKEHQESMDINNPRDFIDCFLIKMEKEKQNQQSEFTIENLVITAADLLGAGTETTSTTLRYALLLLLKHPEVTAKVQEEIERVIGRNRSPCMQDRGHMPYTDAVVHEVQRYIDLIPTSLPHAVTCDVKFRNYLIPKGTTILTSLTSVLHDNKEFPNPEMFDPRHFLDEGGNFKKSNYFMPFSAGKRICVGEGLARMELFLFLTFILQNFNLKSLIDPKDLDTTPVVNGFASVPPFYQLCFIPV

Cytochrome P450 1B1 [2] = molecular target: T1, Cytochrome P450 1B1; assay: Inhibition of human liver CYP1B1 expressed in Saccharomyces cerevisiae YY7 microsomal membranes at 5 to 10 uM using 7-ethoxyresorufin as substrate after 10 mins by fluorescence assay
Summary of the method: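 Single-concentration screen on CYP1B1 yeast microsomes at 5 µM (10 µM per methods), with 7-ER under the regenerating-system endpoint format: 10 min at 37 °C. Percentage inhibition versus a DMSO control; each compound tested twice.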

IC50 (Cytochrome P450 1B1 [1]) [nM]	IC50 (Cytochrome P450 1A1) [nM]	IC50 (Cytochrome P450 1A2) [nM]	IC50 (Cytochrome P450 3A4) [nM]	IC50 (Cytochrome P450 2D6) [nM]	IC50 (Cytochrome P450 2C9) [nM]	IC50 (Cytochrome P450 2C19) [nM]	inhibition (INH) (Cytochrome P450 1B1 [2])	SMILES
15	349	636	28000	4400	> 20000	> 20000	Active	O=C(/C=C/c1cccnc1)c1ccc2ccccc2c1
59	3400	238	12500	10600	> 20000	> 20000	Active	O=C(/C=C/c1cccnc1)c1cccc(Cl)c1
23	958	214	6000	1300	> 20000	> 20000	Active	O=C(/C=C/c1cccnc1)c1cccc2ccccc12
525	3600	2400	–	–	–	–	Active	COc1ccc(C(=O)/C=C/c2cccnc2)cc1
48	122	1000	26000	12000	> 20000	> 20000	Active	O=C(/C=C/c1cccnc1)c1ccc2ccc3ccccc3c2c1
187	907	300	–	–	–	–	Active	O=C(/C=C/c1ccncc1)c1ccc2ccccc2c1
64	2600	162	14000	8000	> 20000	> 20000	Active	O=C(/C=C/c1cccnc1)c1cccc(Br)c1
77	31800	4700	11100	8200	> 20000	> 20000	Active	O=C(/C=C/c1ccccc1)c1cccnc1
133	58	669	–	–	–	–	Active	O=C(/C=C/c1cccnc1)c1cc2ccccc2c2ccccc12
189	17000	2300	–	–	–	–	Active	O=C(/C=C/c1cccnc1)c1ccc(-c2ccccc2)cc1

The next lines start with the compound.

SMILES	IC50 (Cytochrome P450 1B1 [1]) [nM]	IC50 (Cytochrome P450 1A1) [nM]	IC50 (Cytochrome P450 1A2) [nM]	IC50 (Cytochrome P450 3A4) [nM]	IC50 (Cytochrome P450 2D6) [nM]	IC50 (Cytochrome P450 2C9) [nM]	IC50 (Cytochrome P450 2C19) [nM]	inhibition (INH) (Cytochrome P450 1B1 [2])
O=C(/C=C/c1ccc2c(c1)OCO2)c1cccnc1	29	1500	1500	12000	14000	> 20000	> 20000	Active
O=C(/C=C/c1cccc(O)c1)c1cccnc1	466	25000	2900	–	–	–	–	Active
COc1ccc(C(=O)/C=C/c2cccnc2)cc1OC	176	3100	705	–	–	–	–	Active
COc1ccc(/C=C/C(=O)c2cccnc2)c(OC)c1OC	31	297	168	11800	8800	> 20000	> 20000	Active
COc1ccc(/C=C/C(=O)c2cccnc2)cc1OC	19	1400	258	53000	1100	> 20000	> 20000	Active
O=C(/C=C/c1ccc(Cl)c(Cl)c1)c1cccnc1	96	2000	624	15000	10200	> 20000	> 20000	Active
O=C(/C=C/c1cccnc1)c1ccc2ccc3cccc4ccc1c2c34	162	2200	2100	–	–	–	–	Active
COc1ccccc1/C=C/C(=O)c1cccnc1	15	4700	220	1520	1740	> 20000	> 20000	Active
COc1cc(/C=C/C(=O)c2cccnc2)cc(OC)c1OC	349	288	515	–	–	–	–	Active
COc1ccc(/C=C/C(=O)c2cccnc2)cc1O	112	2600	1700	–	–	–	–	Active
COc1cc(OC)cc(C(=O)/C=C/c2cccnc2)c1	106	879	306	–	–	–	–	Active
COc1cccc(C(=O)/C=C/c2cccnc2)c1	130	3500	480	–	–	–	–	Active
O=C(/C=C/c1ccc(F)c(F)c1)c1cccnc1	120	11800	860	–	–	–	–	Active
COc1cccc(/C=C/C(=O)c2cccnc2)c1	32	10500	752	1280	1000	> 20000	> 20000	Active
COc1ccc(C(=O)/C=C/c2cccnc2)c(OC)c1	93	1500	432	11000	7700	> 20000	> 20000	Active
COc1ccc(C(=O)/C=C/c2cccnc2)c(OC)c1OC	137	5300	176	–	–	–	–	Active
